Data from ChEMBL document CHEMBL5705906 (Nat Commun, 2017).
The source made the active and inactive calls.

Experiments:
[1] = tested on: BaF3; experiment: Inhibition of EGFR-T790M/del19 mutant in mouse BaF3 cells assessed as inhibition of EGFR phosphorylation at 10 to 1000 nM incubated for 6 hrs by Western blotting analysis; format: cell-based; conditions: dose 10-1000 nM
Method in brief: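 Ba/F3 cells carrying the stated EGFR mutant were made IL-3-independent after 1 week of 7 µM blasticidin selection. They were grown in low-glucose DMEM with 10% FBS and exposed to inhibitor for 6 h. Cells were washed in cold PBS, lysed in SDS buffer (100 mM Tris, 1% SDS, 10% glycerol) and boiled 5 min. Protein was measured by BCA, run on SDS-PAGE, transferred to PVDF, blocked in 5% BSA or milk/TBS-T, and immunoblotted.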

[2] = tested on: A549; experiment: Anticancer activity against human A549 cells assessed as reduction in cell viability at IC50 concentration incubated for 72 hrs by CellTiter-Glo assay; format: functional, cell-based
Method in brief: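 Three-day CellTiter-Glo viability assay. Cells exposed to compound across a 10-dose range of 0.3 nM to 10 µM for 72 h. IC50 from nonlinear sigmoidal dose-response fit.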

[3] = tested on: BaF3; conditions: Mus musculus, dose 10-1000 nM

COc1cc(N2CCC(N3CCN(C)CC3)CC2)ccc1Nc1ncc(Cl)c(Nc2ccccc2P(C)(C)=O)n1 [BRIGATINIB]
active: inhibition [1] | Activity [2] | inhibition [3] Dose-Dependent Effect
